“And” between values parts separate entries of the source, which are not always exact repeats. Equal entries are not always repeated.
Key:
[1] = test system: BALB/c Mice with Subcutaneous Flank DBT Tumors; assay: Whole body biodistribution in mice with subcutaneous DBT gliomas; type: in vivo, mouse; details: for biodistribution, tumor uptake: subcutaneous DBT tumor
In short: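 Male BALB/c mice carried subcutaneous flank DBT tumors (5 × 10⁵ cells) and were used at day 14. Under 1% isoflurane–oxygen, each received ~56 μCi (2.07 MBq) of ⁷⁶Br-labelled or 45 μCi (1.67 MBq) of ¹²³I-labelled test compound by tail vein in 0.9% saline. Mice were killed at 5 min, 30 min, 1, 3 and 24 h (n = 4 per time). Tissues were weighed and γ-counted with decay correction, giving % ID/g.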

[2] = test system: mice with intracranial DBT gliomas; assay: Small animal PET/CT imaging in mice with intracranial DBT gliomas; type: in vivo, mouse; details: PET; for SUV tumor uptake: intracranial DBT tumor
In short: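 Four male BALB/c mice carried intracranial DBT gliomas (1 × 10⁴ cells, right mid-cerebrum) and were imaged 14 days after implantation. Under 1% isoflurane–oxygen, each received ~55 μCi (~2.04 MBq) of ⁷⁶Br-labelled test compound by tail vein in 0.9% saline. Imaging was dynamic PET/CT for 0–60 min, then 15-min static scans at 3 and 24 h. Read-out was SUV. Tumors were confirmed afterwards by H&E on fixed brains.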

DBT glioma cells = assay: Competitive amino acid cell uptake assays; type: cell-based, mouse; details: 60 s, 37 °C
In short: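 Mouse DBT glioma cells were seeded at 1 × 10⁵ cells/well and grown 48 h in 10% FBS DMEM under 5% CO₂. Cells were washed twice in 37 °C buffer, then exposed for 60 s at 37 °C, pH 7.40, to the radiotracer. Buffers were Na phosphate-buffered saline or choline-substituted Na-free buffer. Controls had 10 mM sucrose; BCH was 10 mM. Cells were washed with ice-cold buffer, lysed in 0.2% SDS/0.2 M NaOH, γ-counted, and normalized to added activity and BCA protein. Values are % of control, triplicate × two plates.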

[3] = 50–60 min (summed) after injection

## C[C@](N)(/C=C/[76Br])C(=O)O [[^76Br]5, (S)-amino-2-methyl-4-[^76Br]-bromo-3-(E)-butenoic acid]
[1]; 5 min after i.v. injection
  biodistribution, blood: 5.75 ± 0.44 % ID/g
  biodistribution, bone: 2.13 ± 0.43 % ID/g
  biodistribution, brain: 0.54 ± 0.04 % ID/g
  biodistribution, fat: 1.36 ± 0.38 % ID/g
  biodistribution, heart: 2.92 ± 0.29 % ID/g
  biodistribution, kidney: 47.50 ± 4.26 % ID/g
  biodistribution, liver (all): 4.57 ± 0.27 % ID/g
  biodistribution, lung: 6.20 ± 0.41 % ID/g
  biodistribution, muscle: 1.54 ± 0.18 % ID/g
  biodistribution, pancreas: 27.0 ± 7.2 % ID/g and 27.04 ± 7.15 % ID/g
  biodistribution, spleen: 8.20 ± 0.71 % ID/g
  biodistribution, tumor uptake: 2.5 ± 0.64 % ID/g and 2.52 ± 0.64 % ID/g
[1]; 30 min after i.v. injection
  biodistribution, blood: 1.66 ± 0.16 % ID/g
  biodistribution, bone: 1.95 ± 0.29 % ID/g
  biodistribution, brain: 0.42 ± 0.02 % ID/g
  biodistribution, fat: 0.85 ± 0.71 % ID/g
  biodistribution, heart: 2.21 ± 0.18 % ID/g
  biodistribution, kidney: 8.95 ± 0.91 % ID/g
  biodistribution, liver (all): 1.63 ± 0.33 % ID/g
  biodistribution, lung: 1.73 ± 0.16 % ID/g
  biodistribution, muscle: 1.75 ± 0.77 % ID/g
  biodistribution, pancreas: 24.35 ± 4.06 % ID/g
  biodistribution, spleen: 4.05 ± 0.55 % ID/g
  biodistribution, tumor uptake: 3.8 ± 0.95 % ID/g and 3.79 ± 0.95 % ID/g
[1]; 1 h after i.v. injection
  biodistribution, blood: 1.22 ± 0.19 % ID/g
  biodistribution, bone: 1.18 ± 0.64 % ID/g
  biodistribution, brain: 0.38 ± 0.04 % ID/g
  biodistribution, fat: 0.31 ± 0.20 % ID/g
  biodistribution, heart: 1.67 ± 0.27 % ID/g
  biodistribution, kidney: 5.49 ± 0.98 % ID/g
  biodistribution, liver (all): 1.03 ± 0.48 % ID/g
  biodistribution, lung: 1.15 ± 0.22 % ID/g
  biodistribution, muscle: 0.98 ± 0.12 % ID/g
  biodistribution, pancreas: 14.31 ± 8.12 % ID/g
  biodistribution, spleen: 2.30 ± 0.82 % ID/g
  biodistribution, tumor uptake: 3.7 ± 0.4 % ID/g and 3.72 ± 0.43 % ID/g
[1]; 3 h after i.v. injection
  biodistribution, blood: 0.87 ± 0.44 % ID/g
  biodistribution, bone: 0.46 ± 0.20 % ID/g
  biodistribution, brain: 0.31 ± 0.06 % ID/g
  biodistribution, fat: 0.17 ± 0.04 % ID/g
  biodistribution, heart: 0.67 ± 0.15 % ID/g
  biodistribution, kidney: 1.29 ± 0.43 % ID/g
  biodistribution, liver (all): 0.34 ± 0.09 % ID/g
  biodistribution, lung: 0.54 ± 0.07 % ID/g
  biodistribution, muscle: 0.4 ± 0.20 % ID/g
  biodistribution, pancreas: 2.48 ± 1.17 % ID/g
  biodistribution, spleen: 0.59 ± 0.21 % ID/g
  biodistribution, tumor uptake: 1.65 ± 0.40 % ID/g
[1]; 24 h after i.v. injection
  biodistribution, blood: 0.37 ± 0.04 % ID/g
  biodistribution, bone: 0.1 ± 0.04 % ID/g
  biodistribution, brain: 0.09 ± 0.01 % ID/g
  biodistribution, fat: 0.04 ± 0.01 % ID/g
  biodistribution, heart: 0.13 ± 0.02 % ID/g
  biodistribution, kidney: 0.23 ± 0.02 % ID/g
  biodistribution, liver (all): 0.1 ± 0.02 % ID/g
  biodistribution, lung: 0.27 ± 0.05 % ID/g
  biodistribution, muscle: 0.08 ± 0.01 % ID/g
  biodistribution, pancreas: 0.17 ± 0.02 % ID/g
  biodistribution, spleen: 0.18 ± 0.03 % ID/g
  biodistribution, tumor uptake: 0.25 ± 0.03 % ID/g
[1]; normal brain, through 3 h after injection
  brain uptake, fold higher than with [^123I]8: 2- to 3 fold
[1]; subcutaneous DBT tumors, around 30 min to an hour postinjection
  maximal tumor uptake: 3.7–3.8 % ID/g
[1]; thyroid, 5 min after i.v. injection
  biodistribution, thyroid: 3.60 ± 0.69 % ID/g
[1]; thyroid, 5 min after injection
  thyroid uptake: 3.6 ± 0.7 % ID/organ
[1]; thyroid, 30 min after i.v. injection
  biodistribution, thyroid: 1.63 ± 0.12 % ID/g
[1]; thyroid, 1 h after i.v. injection
  biodistribution, thyroid: 1.26 ± 0.18 % ID/g
[1]; thyroid, 3 h after i.v. injection
  biodistribution, thyroid: 0.53 ± 0.08 % ID/g
[1]; thyroid, 24 h after i.v. injection
  biodistribution, thyroid: 0.17 ± 0.06 % ID/g
[2]; [3]
  tumor/brain SUV ratio: 1.70 ± 0.26
  SUV tumor uptake: 0.63 ± 0.06
[2]; 3 h after injection
  tumor/brain SUV ratio: 2.67 ± 0.15
  SUV tumor uptake: 0.70 ± 0.13
[2]; 24 h after injection
  tumor/brain SUV ratio: 3.05 ± 0.30
DBT glioma cells; Na BCH condition (BCH 10 mM, system L inhibitor, sodium buffer)
  uptake relative to control: 43 ± 8.5%
DBT glioma cells; choline + BCH (sodium-free, Cho-BCH)
  uptake compared to sodium control: 25 ± 4.1%
DBT glioma cells; choline control (sodium-free, Cho-sucrose)
  uptake compared to the sodium control: 46 ± 10%
DBT glioma cells; in the presence of MeAIB (10 mM, system A inhibitor), sodium buffer
  uptake relative to the control: 56 ± 12%
